Here are results for six compounds from ChEMBL document CHEMBL1124226, “Benzothiopyranoindazoles, a new class of chromophore modified anthracenedione anticancer agents. Synthesis and activity against murine leukemias” (J Med Chem, 1988).

In data set [1] the test system is P388. In words: In vivo for the optimal dose for activity against P388 leukemia per injection. It counts as functional, Mus musculus. A digest of the protocol:
(§1)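 P388 leukemia in mice, drug given ip on days 1-5 (Q01D×5, IP/IP, NCI testing protocol). Optimum response taken over doses, expressed as mg/kg per injection. Read-outs are %T/C survival and net log cell kill (Schabel method). Cured mice are included in the %T/C and net kill calculations.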

Data set [2] has as its system Mus musculus. The data set can be described thus: The compound was evaluated in vivo for the optimal dose for activity against murine B-16 melanoma. Type of data set: functional. The method in brief: (§2)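 Murine B-16 melanoma in vivo. Optimal dose given as mg/kg per injection. Response is % T/C survival, with day-60 survivors reported as number per group (of 10 or 6).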

The subject of data set [3] is L1210. In words: In vitro for its inhibitory activity against murine L1210 leukemia. Type of data set: functional, cell-based. Conditions: Mus musculus.
The subject of data set [4] is P388. In words: Percentage T/C survival (treated vs control) against P388 leukemia (day 30 surv). It counts as functional, Mus musculus. The method in brief: as §1
The species named for data set [5] is Mus musculus. The data set can be described thus: % T/C survival against murine B-16 melanoma (day 60 surv). Type of data set: functional. A digest of the protocol:
as §2

Data set [6] has as its system P388 leukemia (mouse). The data set can be described thus: Net log value for P388 leukemia cell kill in mice was determined.
Data set [7] has as its system Mus musculus. In words: The compound was evaluated in vivo for the optimal dose for activity against of B-16 leukemia per injection. Type of data set: functional. Conditions: in the assay text read “B-16 melanoma” for “B-16 leukemia”. The method in brief: as §2

`CCN(CC)CCn1nc2c3c(c(NCCN)ccc31)Sc1cc(O)ccc1-2.Cl.O`: the Dose in data set [1] came out at 6.3 mg/kg; in data set [2] it was 7.5 mg/kg. The compound also had an IC50 in data set [3] of 71 nM. For the same compound, the results for the T/C in data set [4] and in data set [5] were 280% and 281%, respectively.
For the compound `CCN(CC)CCn1nc2c3c(c(NCCNCCO)ccc31)Sc1ccccc1-2.Cl.O`, the values for the Dose in data set [1] and in data set [2] were 12.5 mg/kg and 12 mg/kg, respectively. This compound also displayed an IC50 in data set [3] of 28 nM. Besides, the values for the T/C in data set [4] and in data set [5] were 280% and 273%, respectively. For the same compound, the “Net log cell kill” value in data set [6] is greater than 6.8.
As for `Cl.Nc1ccc2c3c(nn2CCNCCO)-c2ccccc2Sc13.O`, the Dose in data set [1] and in data set [2] was 25 mg/kg throughout. The figures for the T/C in data set [4] and in data set [5] were 188% and 259%, respectively. For the same compound, the “Net log cell kill” value in data set [6] is reported as 4.3.
Take `Br.CCN(CC)CCn1nc2c3c(c(NCCN)ccc31)Sc1ccccc1-2`: the Dose came out at 12.5 mg/kg in data set [1] and 6.3 mg/kg in data set [7]. The compound also returned an IC50 in data set [3] of 30 nM. The compound further yielded a T/C in data set [5] of 159%. For the same compound, the “Net log cell kill” value in data set [6] was greater than 6.6.
With `CCN(CC)CCn1nc2c3c(c(NCCNCCO)ccc31)Sc1ccc(O)cc1-2.Cl.O`, the Dose in data set [1] and in data set [2] was 1.5 mg/kg throughout. For the same compound, the IC50 in data set [3] was found to be 4.8 nM. Besides, the figures for the T/C in data set [4] and in data set [5] were 200% and 183%, respectively. In data set [6], the “Net log cell kill” value was found to be 4.5.
`O=C1c2c(O)ccc(O)c2C(=O)c2c(NCCNCCO)ccc(NCCNCCO)c21` [MITOXANTRONE]: the values for the Dose in data set [1] and in data set [2] were 1.25 mg/kg and 0.6 mg/kg, respectively. Moreover, the T/C in data set [4] came out at 291%; in data set [5], 265%.
